# Source: PubChem
# SENP7 block – inhibitors of human SENP7 protease | Q9BQF6 | recombinant SENP7, Z-RLRGG-aminoluciferin luminescence, 40 min | inhibition, % at 5 µM | hit rate 1.5% among 330,000 | AID 434973;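 active means inhibition above about 50% at the single test dose, limit read from the data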;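 further: plate controls were DMSO with enzyme for no effect and no enzyme buffer wells for full effect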
# SENP8 block-1 – inhibitors of human SENP8 protease; Q96LD8; recombinant SENP8, Nedd8 substrate fluorescence; inhibition, % at 20 µM; hit rate 0.64% among 360,000; in the data active means inhibition mostly above about 40%, no sharp cut-off; inactive means mostly below about 27%
# Target sequence (Q96LD8 whole entry, looked up): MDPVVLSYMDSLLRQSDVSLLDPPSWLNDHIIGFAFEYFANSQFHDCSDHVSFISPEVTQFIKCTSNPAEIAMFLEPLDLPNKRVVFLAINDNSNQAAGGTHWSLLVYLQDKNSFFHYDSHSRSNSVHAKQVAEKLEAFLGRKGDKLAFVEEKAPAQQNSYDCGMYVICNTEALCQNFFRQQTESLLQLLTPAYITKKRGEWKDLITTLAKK
# SENP1 FRET inh – inhibitors of human SENP1 SUMO protease catalytic domain; Q9P0U3; recombinant SENP1 catalytic domain, CyPet-SUMO1-YPet FRET cleavage; inhibition, % at 10 µM; hit rate 0.21% among 360,000; AID 624204;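 active means inhibition at least 30% at 10 µM, raw YFP signal under a set limit, fluorescence ratio 0.5 to 1.5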;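 further: 0% = enzyme with DMSO and 100% = no enzyme wells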
# Target sequence (Q9P0U3 419-644 limits assumed): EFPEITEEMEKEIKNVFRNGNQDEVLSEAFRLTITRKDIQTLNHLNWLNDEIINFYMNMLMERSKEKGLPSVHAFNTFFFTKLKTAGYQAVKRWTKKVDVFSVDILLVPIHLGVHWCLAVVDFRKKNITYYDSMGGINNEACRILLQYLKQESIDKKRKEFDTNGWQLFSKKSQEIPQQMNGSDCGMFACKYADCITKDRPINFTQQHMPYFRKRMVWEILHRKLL
#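 Assay system – human recombinant His6-tagged SENP1 catalytic domain enzyme · Input – SENP1 enzyme, 20 pM final · Buffer or medium – Tris pH 8 buffer plus EDTA, NaCl, BME, BSA, NP40, catalase · Schedule – 50 min reaction at room temperature · Technique – FRET read of cyan and yellow fluorescence · Control set – no-enzyme wells low, DMSO-plus-enzyme wells high control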
# SENP6 block – blocks the human protease SENP6; hit rate 1.8% among 330,000; inhibition, % at 10 µM; Recombinant SENP6 catalytic domain, aminoluciferin luminescence; Q9GZR1;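 active means inhibition above about 50% at the single tested dose, limit read from the data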;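 further: plate controls were DMSO wells with enzyme for no effect and DMSO wells lacking enzyme for full effect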
# SENP8 block-2 – inhibitors of human SENP8 protease. purified SENP8, Z-RLRGG-aminoluciferin cleavage, luminescence. hit rate 1.2% among 330,000. Q96LD8. AID 2540. inhibition, % at 10 µM; in the data active means inhibition above about 50%
# SENP8 conf – human SENP8 inhibition, confirmed; shares compounds with SENP7 block; Recombinant SENP8, Z-RLRGG-aminoluciferin luminescence, 60 min; inhibition, % at 12.5 µM; hit rate 40% among 6,200; AID 488912;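 active means mean inhibition across replicates above about 50%, limit read from the data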
# SENP6 conf – human SENP6 inhibition, confirmed. hit rate 58% among 6,200. recombinant SENP6, Z-RLRGG-aminoluciferin luminescence. shares compounds with SENP7 block. inhibition, % at 12.5 µM
# SENP7 conf – human SENP7 inhibition, confirmed | inhibition, % at 12.5 µM | AID 488917 | shares compounds with SENP7 block | hit rate 69% among 6,200 | recombinant SENP7, Z-RLRGG-aminoluciferin luminescence, 40 min
# Casp3 SENP sel – caspase-3 inhibition (SENP selectivity assay); AID 488918; shares compounds with SENP7 block; hit rate 60% among 6,200; inhibition, % at 12.5 µM; purified caspase-3, Z-DEVD-aminoluciferin luminescence, 60 min;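 active means mean inhibition above about 50%, limit read from the data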;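 further: plate controls were enzyme with DMSO for no effect and wells without caspase-3 for full effect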
# Target sequence (P42574 28-227 limits assumed): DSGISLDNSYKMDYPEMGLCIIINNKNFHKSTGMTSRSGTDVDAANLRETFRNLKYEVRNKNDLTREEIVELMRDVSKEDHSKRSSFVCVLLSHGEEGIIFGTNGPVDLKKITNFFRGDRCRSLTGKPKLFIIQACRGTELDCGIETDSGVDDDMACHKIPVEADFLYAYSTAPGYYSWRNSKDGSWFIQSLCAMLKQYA
# SENP luc ctr – luminescence interference (SENP counter-screen); shares compounds with SENP7 block; hit rate 39% among 6,200; Pre-incubated SENP8/Z-RLRGG-aminoluciferin, luciferase luminescence interference; inhibition, % at 12.5 µM;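 active means mean inhibition above about 50% when retested at one dose, limit read from the data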;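 further: plate controls were DMSO wells with completed reaction for no effect and substrate without enzyme for full effect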
# An asterisk follows results filed as active; i = inactive; nt = no result given. Rows were chosen to be rich in hits. Some 2.5% of all compounds tested hit in one or more screens of this group.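 How the source made its calls, unless noted: active means mean inhibition above about 50% in the one-dose retest (limit read from the data); inactive means the rest.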
SMILES,SENP7 block,SENP8 block-1,SENP1 FRET inh,SENP6 block,SENP8 block-2,SENP8 conf,SENP6 conf,SENP7 conf,Casp3 SENP sel,SENP luc ctr
CCCCOc1ccc(C(=O)NC)cc1,-10.0,21.9,0.7,-8.2,-19.3,nt,nt,nt,nt,nt
C/C(=N\NC(=O)c1ccncc1)c1cc2ccccc2oc1=O,-4.3,-7.1,4.6,-12.6,-7.6,nt,nt,nt,nt,nt
CC1=Nc2ccccc2N=C(NC(=O)c2ccccc2)C1c1ccc(Cl)cc1 (centres undefined),-10.5,8.6,1.0,-2.0,-3.7,nt,nt,nt,nt,nt
CC(=O)Oc1ccc(/C=C2/CCc3ccccc3C2=O)cc1,96.5*,6.5,2.9,96.8*,95.3*,96.0*,99.7*,101.7*,94.2*,98.3*
CC(=S)/C=C1\Sc2ccccc2N1C,3.0,28.6,-1.4,1.2,4.7,nt,nt,nt,nt,nt
Cc1cc(N(C)C)ccc1N=Nc1ccc2ncccc2c1,96.3*,23.9,7.7,91.7*,92.2*,90.1*,95.7*,49.4,42.6,55.8*
O=[N+]([O-])c1ccc(O)c(/C=N/Nc2nc3ccccc3[nH]2)c1,-8.0,34.2,12.1,30.2,22.9,nt,nt,nt,nt,nt
C=CCNC1=C(Cl)C(=O)c2ccccc2C1=O,16.6,72.0*,-3.7,59.0*,20.6,20.5,50.0*,18.8,31.0,8.8
N#C/C(=N\Nc1ccc(Cl)c(Cl)c1)C(=O)C1CC1,76.7*,34.8,1.0,96.3*,93.3*,91.5*,98.4*,100.3*,86.8*,45.3
COC(=O)C1(C)COP(=O)(Nc2ccc(OC)cc2)OC1 (centres undefined),nt,5.1,1.8,nt,nt,nt,nt,nt,nt,nt
Oc1[nH]c2ccccc2c1N=Nc1ccc(F)cc1,89.2*,23.2,-8.4,78.3*,68.8*,-17.6,64.5*,66.9*,25.7,-5.5
CCCCN1C(=O)/C(=C2\SC(N3CCCCC3)=NC2=O)c2ccccc21,10.6,12.7,1.3,26.1,-6.7,nt,nt,nt,nt,nt
Cc1ccsc1/C=N/Nc1cccc(C(=O)O)c1,99.7*,-40.2,-12.9,97.9*,97.2*,98.0*,98.9*,102.2*,97.4*,97.8*
COc1ccccc1NC(=O)c1cc2ccc(O)cc2o/c1=N\O,94.8*,i,-24.3,95.0*,94.1*,8.3,99.2*,102.6*,91.6*,51.7*
O=C(Nc1cccc(F)c1)Nc1ccc2c(c1)OCO2,96.0*,-0.2,1.4,92.5*,84.9*,83.6*,86.5*,99.2*,85.5*,79.8*
O=C(/C=C/c1ccc2c(c1)OCO2)c1ccc[nH]1,77.7*,-421.6,-38.4,77.3*,58.5*,72.9*,64.3*,90.7*,40.6,68.6*
O=C1C(Cl)=C(NCc2cccnc2)C(=O)c2ccccc21,29.7,86.4*,7.5,59.7*,30.2,47.3,71.9*,26.6,66.0*,2.8
O=C(Nc1scc(-c2ccccc2)c1C(=O)O)c1ccc(F)cc1,70.9*,-77.1,-1.4,91.5*,91.9*,92.7*,94.4*,101.5*,95.7*,92.1*
O=C(Nc1ccc2c(c1)OCO2)c1ccccc1,54.7*,11.3,0.0,61.6*,41.1,49.5,46.7,81.0*,81.2*,61.2*
O=C(c1ccc(CS(=O)c2ccccc2Cl)o1)N1CCN(c2ccccn2)CC1 (centres undefined),7.5,0.6,2.9,-6.1,-5.9,nt,nt,nt,nt,nt
COc1ccc(C(c2c(C)n(C)n(-c3ccccc3)c2=O)c2c(C)n(C)n(-c3ccccc3)c2=O)cc1OC,5.6,10.9,-0.5,-15.0,5.4,nt,nt,nt,nt,nt
O=c1cc(CO)occ1OCc1cccc(F)c1,-8.4,12.9,3.1,-5.8,0.5,nt,nt,nt,nt,nt
COc1ccc(S(=O)(=O)NC2CC(=O)N(c3ccc4c(c3)OCCO4)C2)cc1 (centres undefined),-5.0,7.0,-0.2,-12.3,-0.5,nt,nt,nt,nt,nt
COc1ccc2cc3cc(C(=O)N4CCCCCC4)oc3nc2c1,86.9*,-376.1,1.2,76.6*,78.9*,18.9,81.9*,96.6*,69.2*,-1.4
COC(=O)c1sccc1N/N=C/c1cccc(OC)c1O,98.7*,-402.1,-3.1,93.9*,92.2*,7.7,78.1*,86.6*,69.9*,30.6
SMILES,SENP7 block,SENP8 block-1,SENP1 FRET inh,SENP6 block,SENP8 block-2,SENP8 conf,SENP6 conf,SENP7 conf,Casp3 SENP sel,SENP luc ctr
Cc1noc(C)c1S(=O)(=O)NCc1ccc(CN(C)C)cc1,-5.1,4.1,0.3,-1.1,0.3,nt,nt,nt,nt,nt
Cc1ccccc1NC(=O)c1nnn(-c2ccc3c(c2)OCCO3)c1N,22.8,7.6,0.2,31.8,17.5,nt,nt,nt,nt,nt
O=C1c2ccccc2C(=O)c2c1ccc1c(=O)n(C3CCCCC3)[nH]c21,-2.9,32.9,-3.3,17.4,-7.8,nt,nt,nt,nt,nt
O=C1C(NS(=O)(=O)c2ccccc2)=C(N2CCN(c3ccc(F)cc3)CC2)C(=O)c2ccccc21,8.1,35.6,-2.2,10.5,-0.7,nt,nt,nt,nt,nt
CC(/C=C1\SC(=S)N(NC(=O)c2ccccc2C)C1=O)=C\c1ccccc1,-6.2,26.6,0.0,-18.7,-6.4,nt,nt,nt,nt,nt
Cc1c(C(=O)NCc2ccc(F)cc2)sc(=O)n1Cc1ccc(C(=O)c2ccccc2)cc1,nt,7.4,-0.3,nt,nt,nt,nt,nt,nt,nt
O=[N+]([O-])c1c(Nc2ccccc2O)cc(N2CCOCC2)c2nonc12,11.7,-391.7,-26.2,1.4,4.6,nt,nt,nt,nt,nt
c1ccc([C@H]2CN3C(=N2)Sc2ccccc23)cc1,88.0*,14.3,0.6,93.5*,88.9*,93.2*,93.0*,99.7*,88.0*,91.5*
CC(=O)c1sc(N/N=C2\CC3CCC2(C)C3(C)C)nc1C (centres undefined),-3.5,-158.8,-1.6,-15.5,-6.4,nt,nt,nt,nt,nt
CC(=Nc1ccc(Br)cc1)c1sc2ccccc2c1O,73.3*,-52.2,-34.9,79.8*,61.3*,-4.4,7.6,5.1,13.3,6.1
Cn1ccnc1SCC(=O)Nc1nc2c(F)c(F)c(F)cc2s1,1.4,-4.6,-10.5,-26.4,-14.6,nt,nt,nt,nt,nt
CCOC(=O)c1cc2c(nc1N)CCCC2,-6.7,-390.8,-0.1,-26.6,-4.2,nt,nt,nt,nt,nt
COc1ccc2sc3cccc(NCCN(C)C)c3c(=O)c2c1,nt,29.0,25.4,nt,nt,nt,nt,nt,nt,nt
Cc1noc(NS(=O)(=O)c2ccc(NC(=O)c3cnc4scc(C)n4c3=O)cc2)c1C,17.7,-19.6,-2.0,66.7*,45.7,38.8,38.3,69.4*,82.2*,49.2
CCOc1ccccc1NC(=O)C1CCN(S(=O)(=O)c2ccc(OC)c(OC)c2)CC1,71.3*,14.7,-0.5,-9.0,2.2,1.7,5.9,7.2,3.9,2.6
